Source: PubChem BioAssay (The Scripps Research Institute Molecular Screening Center)
ARFGAP1 inhibitor = rat ARFGAP1 inhibition. 0.26% of 360,000 active. inhibition, % at 16.5 µM. AID 651572. Arfgap1-stimulated ARF1 GTP hydrolysis, GDP FP detection;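 active = inhibition above a per-plate limit, mean inhibition of low control wells plus 3 SD, cut at about 25% in these data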;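 also: 0% = DMSO wells with enzyme and 100% = wells lacking Arfgap1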
Target sequence (Q62848 1-136 limits assumed): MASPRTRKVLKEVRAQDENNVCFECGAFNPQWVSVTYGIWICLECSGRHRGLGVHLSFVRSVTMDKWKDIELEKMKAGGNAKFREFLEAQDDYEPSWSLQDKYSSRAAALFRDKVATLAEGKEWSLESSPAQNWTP
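Material: rat Arfgap1 catalytic domain, aa 1-136; also added: human ARF1(Δ1-17)-GTP substrate; compound dosing: one concentration, 16.5 µM, DMSO 1.26%; incubation: GTP hydrolysis reaction 2 h at 25 °C; measured by: Tracer-displacement fluorescence polarization with EDTA stop, 620/688 nm; evaluation: % inhibition from polarization; repeats: one replicate per compound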
EBNA-1 inh = blocks EBNA-1 binding to DNA; EBNA-1 DNA binding, fluorescence polarization; inhibition, % at 14.8 µM; 0.34% of 300,000 active; AID 1950; in the data active = inhibition above about 28%
ZTA DNA inh = counter-screen for EBNA-1 inhibitors: inhibitors of Epstein-Barr virus ZTA; 0.15% of 320,000 active; P03206; ZTA-DNA binding, fluorescence polarization; AID 2234; inhibition, % at 11 µM; in the data active = inhibition above about 33%
Target sequence (P03206 whole entry, looked up): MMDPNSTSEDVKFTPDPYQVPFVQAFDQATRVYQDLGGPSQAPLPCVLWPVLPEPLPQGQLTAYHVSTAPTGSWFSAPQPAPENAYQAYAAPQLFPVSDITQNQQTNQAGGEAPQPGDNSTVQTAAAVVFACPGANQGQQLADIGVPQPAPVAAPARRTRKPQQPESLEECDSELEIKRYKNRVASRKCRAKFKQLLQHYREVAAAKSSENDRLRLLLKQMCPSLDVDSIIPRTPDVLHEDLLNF
ASAP1 inh = ASAP1 ArfGAP inhibition | Q9ULH1 | ASAP1-stimulated ARF1 GTP hydrolysis, GDP FP detection | inhibition, % at 16.5 µM | 0.19% of 360,000 active | AID 624377; in the data active = inhibition above about 25%;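 also: 0% = vehicle with enzyme and substrate and 100% = no enzyme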
ASAP1 inh confirm = confirmation of human ASAP1 inhibitors; shares compounds with ASAP1 inh; ASAP1-stimulated Arf1 GTPase, GDP fluorescence polarization; inhibition, % at 16.5 µM; 37% of 620 active; AID 624431;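 active = mean inhibition over triplicates exceeds the hit threshold derived for the earlier primary screening run, cut at about 25% in these data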
The depositor's hits bear a star. Only some compounds are listed: those with a hit (about 0.75% of all), similar ones and a draw of the others.

How did Nc1ccc(N2CCCCC2)c2nonc12 do in these assays?
ARFGAP1 inhibitor: 6.5; EBNA-1 inh: -13.6; ZTA DNA inh: 56.8*; ASAP1 inh: 25.1*; ASAP1 inh confirm: 12.9

How did C[C@]12Cc3ccccc3C1CC1=N[C@@H](c3ccc(C(F)(F)F)cc3)O[C@@]13C[C@@H]2C(=O)N3Cc1ccncc1 (some centres not stated) do in these assays?
ARFGAP1 inhibitor: 4.5; ASAP1 inh: 6.0

How did CCN(CC)c1nc(N)c2c(N)nc(OC)cc2c1C#N do in these assays?
ARFGAP1 inhibitor: 11.8; EBNA-1 inh: -4.4; ZTA DNA inh: -0.8; ASAP1 inh: 34.4*; ASAP1 inh confirm: -1.8

How did CCc1cc(C(=O)NNC(=O)CCN2CCN(c3ccccc3)CC2)sc1C do in these assays?
ARFGAP1 inhibitor: -0.9; EBNA-1 inh: -9.8; ZTA DNA inh: -3.7; ASAP1 inh: 0.4

Results for C[C@H]1COc2cccc(NCCO)c2S(=O)(=O)N1 ?
ARFGAP1 inhibitor: 7.5; ASAP1 inh: -4.2

How did Cc1ccc(N(C)S(=O)(=O)c2ccc3[nH]cc(C(=O)NCCCN4CCOCC4)c(=O)c3c2)cc1C do in these assays?
ARFGAP1 inhibitor: -4.6; EBNA-1 inh: -9.2; ZTA DNA inh: 5.8; ASAP1 inh: 30.1*; ASAP1 inh confirm: 4.7

What do the screens show for `CCOC(=O)Cn1c(-c2ccccc2)nc2ccccc2c1=O`?
ARFGAP1 inhibitor: 4.2; EBNA-1 inh: -4.0; ZTA DNA inh: 6.5; ASAP1 inh: 25.6*; ASAP1 inh confirm: -0.1

Results for Cc1ccc(S(=O)(=O)N(CC(=O)NCc2cccnc2)C2CCCCC2)cc1 ?
ARFGAP1 inhibitor: -3.3; EBNA-1 inh: 7.1; ZTA DNA inh: 9.9; ASAP1 inh: -11.3

Results for CC(=O)c1sc(NC(=O)c2cc(=O)c3ccccc3o2)nc1C ?
ARFGAP1 inhibitor: -9.1; EBNA-1 inh: -6.2; ZTA DNA inh: -9.9; ASAP1 inh: 7.8

Results for Cc1ccc(C(=O)Nc2cccc(NC(=O)c3ccc(C)c([N+](=O)[O-])c3)n2)cc1[N+](=O)[O-] ?
ARFGAP1 inhibitor: 5.1; EBNA-1 inh: 14.5; ZTA DNA inh: -2.7; ASAP1 inh: 28.4*; ASAP1 inh confirm: 28.4*

Results for Cc1cc(/C=N/NC(=O)Cn2c3ccccc3c(=O)c3ccccc32)c(C)n1-c1ccccc1 ?
ARFGAP1 inhibitor: 19.5; EBNA-1 inh: 4.6; ZTA DNA inh: 13.8; ASAP1 inh: 24.9*; ASAP1 inh confirm: 7.1

How did COc1cc(O)cc(/C=C/c2ccccc2)c1 do in these assays?
ARFGAP1 inhibitor: 4.0; ASAP1 inh: 26.6*; ASAP1 inh confirm: 9.0

What do the screens show for `CCN(CC)CCNC(=O)c1ccc(NCN2C(=O)NC(c3ccccc3)(c3ccccc3)C2=O)cc1`?
ARFGAP1 inhibitor: 9.5; ASAP1 inh: 0.7

What do the screens show for `Cc1cc(C)c2c(c1)NC(C(=O)O)C1CC=CC21` (configuration not stated)?
ARFGAP1 inhibitor: 29.7*; EBNA-1 inh: -2.6; ZTA DNA inh: 10.7; ASAP1 inh: 38.4*; ASAP1 inh confirm: 35.4*

Results for N#Cc1ccc(S(=O)(=O)N2CCCc3nc(-c4ccc(F)cc4)ccc32)cc1 ?
ARFGAP1 inhibitor: -12.8; ASAP1 inh: -1.3

How did COC(=O)N1C[C@H](OCCCOCc2ccccc2)[C@H]2C[C@@H]1c1ccccc1O2 do in these assays?
ARFGAP1 inhibitor: -5.4; ASAP1 inh: 1.7

What do the screens show for `O=C(NCc1ccncc1)c1ccccc1Nc1ccc(SC(F)F)cc1`?
ARFGAP1 inhibitor: 1.8; EBNA-1 inh: 10.9; ZTA DNA inh: 2.5; ASAP1 inh: 28.1*; ASAP1 inh confirm: 14.8

What do the screens show for `COc1cccc(CNC(=O)[C@H]2CCCN2C(=O)[C@H]2CCCN2C(=O)OC(C)(C)C)c1`?
ARFGAP1 inhibitor: 18.1; ASAP1 inh: 4.2

Results for COc1ccc(Br)cc1C(=O)Nc1ccc(N2CCCC2)cc1 ?
ARFGAP1 inhibitor: 46.2*; EBNA-1 inh: -1.6; ZTA DNA inh: -1.8; ASAP1 inh: 31.9*; ASAP1 inh confirm: 49.1*

Results for Cc1[nH]c2ccccc2c1CC(=O)Nc1ccc(Nc2cccnc2)c(Br)c1 ?
ARFGAP1 inhibitor: 21.4; ASAP1 inh: 27.1*; ASAP1 inh confirm: 15.9

What do the screens show for `COc1ccc(Cl)cc1NC(=O)COC(=O)c1cc(C)oc1C`?
ARFGAP1 inhibitor: 5.7; ASAP1 inh: 24.9*; ASAP1 inh confirm: 16.1

How did C=CCN(C/C(=N\O)c1sc(C(=O)OCC)nc1C)c1cccc(Br)c1 do in these assays?
ARFGAP1 inhibitor: 6.8; EBNA-1 inh: 5.3; ZTA DNA inh: -3.6; ASAP1 inh: 25.7*; ASAP1 inh confirm: 15.3

Results for O=C(/C=C(\Nc1ccc(F)cc1)c1ccccc1)c1ccccc1 ?
ARFGAP1 inhibitor: -7.1; ASAP1 inh: 7.4

Results for CS(=O)(=O)Nc1ccc(-c2ccc(/C=C3\SC(N)=NC3=O)o2)cc1 ?
ARFGAP1 inhibitor: 10.2; EBNA-1 inh: 4.0; ZTA DNA inh: 12.4; ASAP1 inh: 29.8*; ASAP1 inh confirm: 61.9*

What do the screens show for `O=C(C(=O)N1CCN(C(=O)Cc2ccccc2)CC1)c1cccc(C(F)(F)F)c1`?
ARFGAP1 inhibitor: -7.8; ASAP1 inh: 0.5

Results for C/C(=N/NS(=O)(=O)c1ccc(C)cc1)c1ccc(NC(=O)C(F)(F)F)cc1 ?
ARFGAP1 inhibitor: 2.4; EBNA-1 inh: 5.6; ZTA DNA inh: -11.8; ASAP1 inh: 25.2*; ASAP1 inh confirm: 7.8

Results for Cc1cccc(NC(=O)CN2C(=O)N/C(=C/c3ccc(C)o3)C2=O)c1 ?
ARFGAP1 inhibitor: -3.7; EBNA-1 inh: -0.5; ZTA DNA inh: 4.4; ASAP1 inh: -7.0

How did Cn1nc(C(C)(C)C)cc1NC(=O)C1(C)CCN1C(=O)C1(c2ccccc2)CC1 (configuration not stated) do in these assays?
ARFGAP1 inhibitor: -2.6; ASAP1 inh: 25.4*; ASAP1 inh confirm: 0.2

What do the screens show for `Cc1cccc(CN2CCN(Cc3ccco3)CC2)c1`?
ARFGAP1 inhibitor: -1.1; EBNA-1 inh: -10.8; ZTA DNA inh: 8.3; ASAP1 inh: -3.4

How did CCN=C1NC(c2ccccc2)C(C(=O)OC)=C(C)N1Cc1ccc(C(F)(F)F)cc1 (configuration not stated) do in these assays?
ARFGAP1 inhibitor: -0.3; ASAP1 inh: 5.6

How did CC(C)c1[nH]nc2c1C(c1ccc(Br)cc1)NC2=O (configuration not stated) do in these assays?
ARFGAP1 inhibitor: -10.4; ASAP1 inh: 9.3

How did C/C(N)=C(/C#N)C(=O)CSc1nc2ccc(C)cc2[nH]1 do in these assays?
ARFGAP1 inhibitor: 3.2; EBNA-1 inh: -0.1; ZTA DNA inh: 4.7; ASAP1 inh: 7.5

How did Cc1nc(SCC(=O)Nc2c(C)nn(C)c2C)c2cnn(-c3ccccc3)c2n1 do in these assays?
ARFGAP1 inhibitor: 6.1; EBNA-1 inh: -3.3; ZTA DNA inh: 6.9; ASAP1 inh: 25.1*; ASAP1 inh confirm: 5.0

How did O=C(CSc1nn(-c2ccccc2)c(=S)s1)Nc1ncccn1 do in these assays?
ARFGAP1 inhibitor: 11.9; EBNA-1 inh: -12.8; ZTA DNA inh: -3.8; ASAP1 inh: 25.9*; ASAP1 inh confirm: 43.9*

How did O=C(COc1ccc(/C=N/NC(=O)c2cc3ccccc3o2)cc1Br)Nc1ccccc1 do in these assays?
ARFGAP1 inhibitor: 16.8; EBNA-1 inh: -8.6; ZTA DNA inh: 9.0; ASAP1 inh: 75.5*; ASAP1 inh confirm: 83.7*
